Laboratory results taken from ChEMBL document CHEMBL3046785, “Antifungal activity of borrelidin produced by a Streptomyces strain isolated from soybean” (J Agric Food Chem, 2012).
Converted amounts (≈) assume the structure as drawn.

Columns and labels:
Glycine max = assay: Phytotoxicity against germinated Glycine max (soybean) seeds at 10 mg/L; format: organism-based; conditions: in vivo
Phytophthora sojae [1] = assay: Antifungal activity against Phytophthora sojae race 1 assessed as growth inhibition at 28 degC after 7 days (beneficial crop soybean); format: functional, organism-based; conditions: race 1, 168 h
Outline: (§1)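 Race-specific mycelial growth assay on carrot agar (CA) at 28 °C. Test article was dissolved in methanol, diluted with water and added to CA; a 0.2% methanol plate served as negative control. A 5 mm plug from the colony margin was centred on each plate. Colony diameters were recorded once the control was covered. Inhibition = (1 − D/Dc) × 100. EC50/EC95 came from linear regression. Run in triplicate.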

Phytophthora sojae [2] = assay: Antifungal activity against Phytophthora sojae race 3 assessed as growth inhibition at 28 degC after 7 days (beneficial crop soybean); format: functional, organism-based; conditions: race 3, 168 h; outline: as §1
Phytophthora sojae [3] = assay: Antifungal activity against Phytophthora sojae race 4 assessed as growth inhibition at 28 degC after 7 days (beneficial crop soybean); format: functional, organism-based; conditions: race 4, 168 h; outline: as §1
Phytophthora sojae [4] = assay: Antifungal activity against Phytophthora sojae race 5 assessed as growth inhibition at 28 degC after 7 days (beneficial crop soybean); format: functional, organism-based; conditions: race 5, 168 h; outline: as §1
Phytophthora sojae [5] = assay: Antifungal activity against Phytophthora sojae race 9 assessed as growth inhibition at 28 degC after 7 days (beneficial crop soybean); format: functional, organism-based; conditions: race 9, 168 h; outline: as §1
Phytophthora sojae [6] = assay: Antifungal activity against Phytophthora sojae race 13 assessed as growth inhibition at 28 degC after 7 days (beneficial crop soybean); format: functional, organism-based; conditions: race 13, 168 h; outline: as §1
Phytophthora sojae [7] = assay: Antifungal activity against Phytophthora sojae race 44 assessed as growth inhibition at 28 degC after 7 days (beneficial crop soybean); format: functional, organism-based; conditions: race 44, 168 h; outline: as §1
Phytophthora sojae [8] = assay: Antifungal activity against Phytophthora sojae race 54 assessed as growth inhibition at 28 degC after 7 days (beneficial crop soybean); format: functional, organism-based; conditions: race 54, 168 h; outline: as §1
Phytophthora sojae [9] = assay: Antifungal activity against Phytophthora sojae race 1 in germinated soybean seeds assessed as root length at 1 mg/L after 48 hr (untreated control = 4.15 +/- 0.71 cm); format: functional
Phytophthora sojae [10] = assay: Antifungal activity against Phytophthora sojae race 1 in germinated soybean seeds assessed as root length at 5 mg/L after 48 hr (untreated control = 4.15 +/- 0.71 cm); format: functional
Phytophthora sojae [11] = assay: Antifungal activity against Phytophthora sojae race 1 in germinated soybean seeds assessed as root length at 10 mg/L after 48 hr (untreated control = 4.15 +/- 0.71 cm); format: functional
Phytophthora sojae [12] = assay: Antifungal activity against Phytophthora sojae race 1 in germinated soybean seeds assessed as lesion length at 1 mg/L after 48 hr (untreated control = 3.34 +/- 0.64 cm); format: functional
Phytophthora sojae [13] = assay: Antifungal activity against Phytophthora sojae race 1 in germinated soybean seeds assessed as lesion length at 5 mg/L after 48 hr (untreated control = 3.34 +/- 0.64 cm); format: functional
Phytophthora sojae [14] = assay: Antifungal activity against Phytophthora sojae race 1 in germinated soybean seeds assessed as lesion length at 10 mg/L after 48 hr (untreated control = 3.34 +/- 0.64 cm); format: functional
Phytophthora sojae [15] = assay: Antifungal activity against Phytophthora sojae race 1 in germinated soybean seeds assessed as disease control efficacy at 1 mg/L after 48 hr relative to control; format: functional
Outline: (§2)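 Seeds (Hefeng-25) were surface-sterilised (10% NaOCl, 20 min), rinsed, and germinated at 30 °C until roots exceeded 10 mm, five per dish on wet filter paper. Roots received 2 mL of solution: 1% Tween 80 in water, or 25% WP in water (4/20/40 mg/L = 1/5/10 mg a.i./L). A 7 mm race 1 disk was placed on the roots and removed after 24 h. After 48 h at 28 °C, roots were rated 0–4 and disease index computed. Efficiency is relative to the inoculated Tween control. Three experiments.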

Phytophthora sojae [16] = assay: Antifungal activity against Phytophthora sojae race 1 in germinated soybean seeds assessed as disease control efficacy at 5 mg/L after 48 hr relative to control; format: functional; outline: as §2
Phytophthora sojae [17] = assay: Antifungal activity against Phytophthora sojae race 1 in germinated soybean seeds assessed as disease control efficacy at 10 mg/L after 48 hr relative to control; format: functional; outline: as §2
Phytophthora sojae [18] = assay: Antifungal activity against Phytophthora sojae race 1 in germinated soybean seeds assessed as root length at 4 mg/L after 48 hr compound at 25% WP (untreated control = 4.15 +/- 0.71 cm); format: functional
Phytophthora sojae [19] = assay: Antifungal activity against Phytophthora sojae race 1 in germinated soybean seeds assessed as root length at 20 mg/L after 48 hr compound at 25% WP (untreated control = 4.15 +/- 0.71 cm); format: functional
Phytophthora sojae [20] = assay: Antifungal activity against Phytophthora sojae race 1 in germinated soybean seeds assessed as root length at 40 mg/L after 48 hr compound at 25% WP (untreated control = 4.15 +/- 0.71 cm); format: functional
Phytophthora sojae [21] = assay: Antifungal activity against Phytophthora sojae race 1 in germinated soybean seeds assessed as lesion length at 4 mg/L after 48 hr compound at 25% WP (untreated control = 3.34 +/- 0.64 cm); format: functional
Phytophthora sojae [22] = assay: Antifungal activity against Phytophthora sojae race 1 in germinated soybean seeds assessed as lesion length at 20 mg/L after 48 hr compound at 25% WP (untreated control = 3.34 +/- 0.64 cm); format: functional
Phytophthora sojae [23] = assay: Antifungal activity against Phytophthora sojae race 1 in germinated soybean seeds assessed as lesion length at 40 mg/L after 48 hr compound at 25% WP (untreated control = 3.34 +/- 0.64 cm); format: functional
Phytophthora sojae [24] = assay: Antifungal activity against Phytophthora sojae race 1 in germinated soybean seeds assessed as disease control efficacy at 4 mg/L after 48 hr compound at 25% WP relative to control; format: functional; outline: as §2
Phytophthora sojae [25] = assay: Antifungal activity against Phytophthora sojae race 1 in germinated soybean seeds assessed as disease control efficacy at 20 mg/L after 48 hr compound at 25% WP relative to control; format: functional; outline: as §2
Phytophthora sojae [26] = assay: Antifungal activity against Phytophthora sojae race 1 in germinated soybean seeds assessed as disease control efficacy at 40 mg/L after 48 hr compound at 25% WP relative to control; format: functional; outline: as §2

Row | Compound | EC50 (Phytophthora sojae [1]) [µg/mL] | EC95 (Phytophthora sojae [1]) [µg/mL] | EC50 (Phytophthora sojae [2]) [µg/mL] | EC95 (Phytophthora sojae [2]) [µg/mL] | EC50 (Phytophthora sojae [3]) [µg/mL] | EC95 (Phytophthora sojae [3]) [µg/mL] | EC50 (Phytophthora sojae [4]) [µg/mL] | EC95 (Phytophthora sojae [4]) [µg/mL] | EC50 (Phytophthora sojae [5]) [µg/mL] | EC95 (Phytophthora sojae [5]) [µg/mL] | EC50 (Phytophthora sojae [6]) [µg/mL] | EC95 (Phytophthora sojae [6]) [µg/mL] | EC50 (Phytophthora sojae [7]) [µg/mL] | EC95 (Phytophthora sojae [7]) [µg/mL] | EC50 (Phytophthora sojae [8]) [µg/mL] | EC95 (Phytophthora sojae [8]) [µg/mL] | further results
1 | C[C@@H]1C[C@H](C)C[C@H](C)[C@@H](O)CC(=O)O[C@H]([C@@H]2CCC[C@H]2C(=O)O)C/C=C/C=C(/C#N)[C@H](O)[C@@H](C)C1 [BORRELIDIN] | 0.0056 (≈ 0.0114 µM) | 0.026 (≈ 0.0531 µM) | 0.0051 (≈ 0.0104 µM) | 0.021 (≈ 0.0429 µM) | 0.0038 (≈ 0.00776 µM) | 0.017 (≈ 0.0347 µM) | 0.0052 (≈ 0.0106 µM) | 0.02 (≈ 0.0408 µM) | 0.0053 (≈ 0.0108 µM) | 0.02 (≈ 0.0408 µM) | 0.0057 (≈ 0.0116 µM) | 0.021 (≈ 0.0429 µM) | 0.0047 (≈ 0.0096 µM) | 0.018 (≈ 0.0368 µM) | 0.0057 (≈ 0.0116 µM) | 0.021 (≈ 0.0429 µM) | Activity (Glycine max): Non-toxic; Activity (Phytophthora sojae [9]): 6.24 cm; Activity (Phytophthora sojae [10]): 6.53 cm; Activity (Phytophthora sojae [11]): 6.81 cm; Activity (Phytophthora sojae [12]): 1.91 cm; Activity (Phytophthora sojae [13]): 0.73 cm; Activity (Phytophthora sojae [14]): 0.25 cm; Efficacy (Phytophthora sojae [15]): 56.25%; Efficacy (Phytophthora sojae [16]): 80.76%; Efficacy (Phytophthora sojae [17]): 94.72%
2 | COCC(=O)N(c1c(C)cccc1C)C(C)C(=O)OC (stereo unspecified) [METALAXYL] | 0.35 (≈ 1.25 µM) | 6.82 (≈ 24.4 µM) | 0.17 (≈ 0.609 µM) | 4.63 (≈ 16.6 µM) | 0.18 (≈ 0.644 µM) | 8.03 (≈ 28.7 µM) | 0.3 (≈ 1.07 µM) | 11.6 (≈ 41.5 µM) | 0.34 (≈ 1.22 µM) | 11.8 (≈ 42.3 µM) | 0.32 (≈ 1.15 µM) | 7.55 (≈ 27 µM) | 0.28 (≈ 1 µM) | 12.2 (≈ 43.9 µM) | 0.3 (≈ 1.07 µM) | 13.3 (≈ 47.5 µM) | Activity (Phytophthora sojae [18]): 6.21 cm; Activity (Phytophthora sojae [19]): 6.48 cm; Activity (Phytophthora sojae [20]): 6.73 cm; Activity (Phytophthora sojae [21]): 2.57 cm; Activity (Phytophthora sojae [22]): 1.34 cm; Activity (Phytophthora sojae [23]): 0.62 cm; Efficacy (Phytophthora sojae [24]): 45.52%; Efficacy (Phytophthora sojae [25]): 71.97%; Efficacy (Phytophthora sojae [26]): 87.7%
